# Data reported in ChEMBL document CHEMBL1129933, “Tyrosine kinase inhibitors. 6. Structure-activity relationships among N- and 3-substituted 2,2'-diselenobis(1H-indoles) for inhibition of protein tyrosine kinases and comparative in vitro and in vivo studies against selected sulfur congeners” (J Med Chem, 1997).
# What was measured:
# [1] = biological target: Epidermal growth factor receptor (Mus musculus) (UniProt Q01279); experiment: Inhibition of epidermal growth factor receptor (EGFr) autophosphorylation
# MCF7 [2] = experiment: In vivo activity against human MCF-7 xenograft, tumor growth delay (T-C) at 3.0 mg/kg ip dose at 4 hour intervals 3x a day for 5-11 days; settings: route intraperitoneal
# B16 [3] = experiment: In vivo activity against murine B16 melanoma, net cell kill at 0.75 mg/kg administered intraperitoneally at 4 hour intervals 3x a day for 9 days; type: functional, Mus musculus; settings: route intraperitoneal
# How it was run: (§1)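 Tumors were passaged in C57BL/6 mice; B6C3F1 mice (18-22 g, randomized) were implanted on day 0 ip with counted tumor cells or sc with fragments. Dosing was ip bolus, daily or q4h ×3 daily, by average cage weight. Vehicle was distilled H2O or 10% DMA in 50 mM lactic acid buffer, pH 4.0. Net cell kill = log reduction in tumor burden between first and last treatments.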
# Colon 26 [4] = experiment: In vivo activity against murine colon 26, weight change after 1.5 mg/kg ip dose for 9 days; type: functional, Mus musculus; settings: route intraperitoneal
# How it was run: (§2)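 Murine tumours were maintained by serial transplantation (~30 mg fragments every 2 weeks): B16 in C57BL/6 and colon 26 in BALB/c. They were tested in F1 hosts, B6C3F1 for B16 and CD2F1 for colon 26, weighing 18-22 g. Treatment was ip daily or q4h ×3 for 9 days. Weight change was the difference between mean group weights on the last and first treatment days, from life-span assays.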
# Colon 26 [5] = experiment: In vivo activity against murine colon 26, weight change after 0.75 mg/kg ip dose at 4 hour intervals 3x a day for 9 days; type: functional, Mus musculus; settings: route intraperitoneal
# How it was run: as §2
# [6] = Inhibition of RNA synthesis; type: functional
# How it was run: (§3)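 Log-phase cells were drug-treated for 2 h, then exposed for 2 h to 1 µM [methyl-3H]thymidine (DNA), [5-3H]uridine (RNA) or (S)-[4,5-3H]leucine (protein), each at 1 µCi/nmol. Cells were trypsinized into ice-cold 15% TCA, and precipitates were collected on glass-fibre filters, washed, and counted by scintillation.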
# A-431 [7] = experiment: In vivo activity against human A431 epidermoid xenograft, net cell kill at 10 mg/kg administered subcutaneously for 9-15 days; type: functional; settings: route subcutaneous
# How it was run: (§4)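 Nude mice (NCr nu/nu), 18-22 g, randomized, implanted sc in the right axilla with serially passaged A431 tumor fragments on day 0. Dosing was by ip bolus or continuous sc Alzet miniosmotic pump infusion, by average cage weight. Vehicle was distilled H2O or 10% DMA in 50 mM lactic acid buffer, pH 4.0, depending on compound. Net cell kill = net log reduction in tumor burden between first and last treatments.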
# M5076 = experiment: In vivo activity against murine M5076 sarcoma, net cell kill at 3.0 mg/kg ip dose at 4 hour intervals 3x per day for 9 days; type: functional, Mus musculus; settings: route intraperitoneal
# How it was run: as §1
# A-431 [8] = experiment: In vivo activity against human A431 epidermoid xenograft, net cell kill at 9 mg/kg administered subcutaneously for 1-27 days; type: functional; settings: route subcutaneous
# How it was run: as §4
# [9] = Inhibition of protein synthesis; type: functional
# How it was run: as §3
# MCF7 [10] = experiment: In vivo activity against human MCF-7 xenograft, tumor growth delay (T-C) at 12.0 mg/kg ip dose for 5-11 days; settings: route intraperitoneal
# [11] = Inhibition of DNA synthesis; type: functional
# How it was run: as §3
# B16 [12] = experiment: In vivo activity against murine B16 melanoma, net cell kill at 3.0 mg/kg ip dose for 9 days; type: functional, Mus musculus; settings: route intraperitoneal
# How it was run: as §1
# Colon 26 [13] = experiment: In vivo activity against murine colon 26, percent treated/control tumor mass at 1.5 mg/kg ip dose for 9 days; type: functional, Mus musculus; settings: route intraperitoneal
# How it was run: as §2
# C6 [14] = experiment: In vivo activity against C6 glioma xenograft, weight change after 5 mg/kg ip dose for 9 days; type: functional, organism-based; parameters: dose 5 mg/kg
# How it was run: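 Nude mice (NCr nu/nu, 18-22 g) implanted sc in the right axilla with serially passaged C6 glioma fragments on day 0, randomized, and dosed ip by bolus on days 1-9 based on average cage weight. Vehicle was distilled H2O or 10% DMA in 50 mM lactic acid buffer, pH 4.0, depending on compound. Weight change was taken as the maximum treatment-related weight loss.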
# MCF7 [15] = experiment: In vivo activity against human MCF-7 xenograft, net cell kill at 3.0 mg/kg administered intraperitoneally at 4 hour intervals 3x a day for 5-11 days; type: functional; settings: route intraperitoneal
# How it was run: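 Nude mice (NCr nu/nu), 18-22 g, randomized and implanted on day 0 with serially passaged MCF-7 tumor (sc fragments in right axilla or ip cells). Compound was given ip bolus q4h ×3 daily, by average cage weight. Vehicle was distilled H2O or 10% DMA in 50 mM lactic acid, pH 4.0. Net cell kill = log tumor-burden reduction between first and last treatments.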
# MCF7 [16] = experiment: In vivo activity against human MCF-7 xenograft, weight change after 3.0 mg/kg ip dose at 4 hour intervals 3x a day for 5-11 days; type: functional, organism-based; parameters: dose 3 mg/kg
# How it was run: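 MCF-7 breast carcinoma xenografts were serially passaged in nude mice (NCr nu/nu) and implanted in randomized 18-22 g mice on day 0. Dosing was ip bolus, either daily or q4h ×3 daily, with vehicle of distilled H2O or 10% DMA in 50 mM lactic acid buffer, pH 4.0. Weight change was taken as the maximum treatment-related loss.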
# B16 [17] = experiment: In vivo activity against murine B16 melanoma, weight change after 0.75 mg/kg ip dose at 4 hour intervals 3x a day for 9 days; type: functional, Mus musculus; settings: route intraperitoneal
# How it was run: as §2
# Colon 26 [18] = experiment: In vivo activity against murine colon 26, percent treated/control tumor mass at 0.75 mg/kg ip dose at 4 hour intervals 3x a day for 9 days; type: functional, Mus musculus; settings: route intraperitoneal
# How it was run: as §2
# Colon 26 [19] = experiment: In vivo activity against murine colon 26 tumor, net cell kill at 1.5 mg/kg ip dose for 9 days; type: functional, Mus musculus; settings: route intraperitoneal
# How it was run: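 Colon 26 was passaged in BALB/c mice; tested in CD2F1 mice (18-22 g, randomized) implanted on day 0 ip with counted cells or sc with fragments. Dosing was ip bolus, daily or q4h ×3 daily, by average cage weight. Vehicle was distilled H2O or 10% DMA in 50 mM lactic acid, pH 4.0. Net cell kill = log tumor-burden reduction between first and last treatments.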
# [20] = biological target: T1, Epidermal growth factor receptor (Homo sapiens, UniProt P00533); experiment: Inhibition of epidermal growth factor receptor (EGFr) using peptide substrate
# How it was run: (§5)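 EGFr came from membrane vesicles shed by human A431 carcinoma cells. Activity was measured as 32P-phosphate transfer from ATP into a TCA-precipitable glutamate/tyrosine (4:1) random copolymer. ATP or peptide polymer substrate was varied. Ki was obtained by nonlinear regression with Cleland's equations, comparing slope and intercept determinations to assign the inhibition type.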
# A-431 [21] = experiment: In vivo activity against human A431 epidermoid xenograft, weight change after 9 mg/kg sc dose for 1-27 days; type: functional, organism-based; parameters: dose 9 mg/kg
# How it was run: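 Nude mice (NCr nu/nu, 18-22 g) bearing sc A431 fragments in the right axilla (day 0) received continuous sc infusion from an Alzet miniosmotic pump implanted under ketamine-xylazine. Pumps were removed or replaced under lidocaine-epinephrine for longer therapy, in 7-day and 27-day studies. Daily dose was the maximum deliverable without significant precipitation. Weight change was taken as the maximum treatment-related loss.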
# C6 [22] = experiment: In vivo activity against C6 glioma xenograft, tumor growth delay (T-C, days) at 5 mg/kg ip dose for 9 days; settings: route intraperitoneal
# [23] = biological target: T1, Epidermal growth factor receptor; experiment: Inhibition of epidermal growth factor receptor (EGFr) using ATP substrate
# How it was run: as §5
# T1 sequence (P00533 whole entry): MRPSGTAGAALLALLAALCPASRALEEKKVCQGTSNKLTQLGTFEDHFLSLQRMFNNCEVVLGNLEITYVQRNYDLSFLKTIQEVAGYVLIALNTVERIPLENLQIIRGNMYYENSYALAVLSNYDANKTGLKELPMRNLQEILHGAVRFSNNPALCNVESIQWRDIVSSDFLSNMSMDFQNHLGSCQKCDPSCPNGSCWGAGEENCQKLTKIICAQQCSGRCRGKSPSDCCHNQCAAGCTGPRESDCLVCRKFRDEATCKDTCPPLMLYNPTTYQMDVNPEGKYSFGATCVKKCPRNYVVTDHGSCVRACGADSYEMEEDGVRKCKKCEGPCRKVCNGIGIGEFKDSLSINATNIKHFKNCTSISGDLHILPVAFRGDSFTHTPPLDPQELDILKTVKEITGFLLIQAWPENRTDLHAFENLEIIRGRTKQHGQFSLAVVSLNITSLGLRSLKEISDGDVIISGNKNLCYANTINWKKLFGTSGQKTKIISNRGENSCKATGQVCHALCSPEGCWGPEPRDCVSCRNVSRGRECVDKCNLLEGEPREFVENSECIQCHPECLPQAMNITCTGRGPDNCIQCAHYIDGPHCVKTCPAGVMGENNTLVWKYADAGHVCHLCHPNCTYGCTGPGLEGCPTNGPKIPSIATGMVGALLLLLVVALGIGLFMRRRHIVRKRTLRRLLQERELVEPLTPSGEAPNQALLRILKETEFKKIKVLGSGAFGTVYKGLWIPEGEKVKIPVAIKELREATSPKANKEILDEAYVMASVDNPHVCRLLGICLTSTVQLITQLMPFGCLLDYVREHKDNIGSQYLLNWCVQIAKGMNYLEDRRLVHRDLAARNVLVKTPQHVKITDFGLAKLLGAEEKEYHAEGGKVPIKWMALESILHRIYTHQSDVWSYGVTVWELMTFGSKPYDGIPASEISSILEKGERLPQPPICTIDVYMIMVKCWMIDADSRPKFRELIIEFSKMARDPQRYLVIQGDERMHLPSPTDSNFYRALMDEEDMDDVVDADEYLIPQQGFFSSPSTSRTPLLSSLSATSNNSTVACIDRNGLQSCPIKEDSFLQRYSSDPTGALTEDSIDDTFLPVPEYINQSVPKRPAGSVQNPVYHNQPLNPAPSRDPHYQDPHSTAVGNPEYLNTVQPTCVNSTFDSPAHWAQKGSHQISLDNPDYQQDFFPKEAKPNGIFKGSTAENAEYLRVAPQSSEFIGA
# Chain of Epidermal growth factor receptor (Mus musculus) (Q01279 whole entry, looked up): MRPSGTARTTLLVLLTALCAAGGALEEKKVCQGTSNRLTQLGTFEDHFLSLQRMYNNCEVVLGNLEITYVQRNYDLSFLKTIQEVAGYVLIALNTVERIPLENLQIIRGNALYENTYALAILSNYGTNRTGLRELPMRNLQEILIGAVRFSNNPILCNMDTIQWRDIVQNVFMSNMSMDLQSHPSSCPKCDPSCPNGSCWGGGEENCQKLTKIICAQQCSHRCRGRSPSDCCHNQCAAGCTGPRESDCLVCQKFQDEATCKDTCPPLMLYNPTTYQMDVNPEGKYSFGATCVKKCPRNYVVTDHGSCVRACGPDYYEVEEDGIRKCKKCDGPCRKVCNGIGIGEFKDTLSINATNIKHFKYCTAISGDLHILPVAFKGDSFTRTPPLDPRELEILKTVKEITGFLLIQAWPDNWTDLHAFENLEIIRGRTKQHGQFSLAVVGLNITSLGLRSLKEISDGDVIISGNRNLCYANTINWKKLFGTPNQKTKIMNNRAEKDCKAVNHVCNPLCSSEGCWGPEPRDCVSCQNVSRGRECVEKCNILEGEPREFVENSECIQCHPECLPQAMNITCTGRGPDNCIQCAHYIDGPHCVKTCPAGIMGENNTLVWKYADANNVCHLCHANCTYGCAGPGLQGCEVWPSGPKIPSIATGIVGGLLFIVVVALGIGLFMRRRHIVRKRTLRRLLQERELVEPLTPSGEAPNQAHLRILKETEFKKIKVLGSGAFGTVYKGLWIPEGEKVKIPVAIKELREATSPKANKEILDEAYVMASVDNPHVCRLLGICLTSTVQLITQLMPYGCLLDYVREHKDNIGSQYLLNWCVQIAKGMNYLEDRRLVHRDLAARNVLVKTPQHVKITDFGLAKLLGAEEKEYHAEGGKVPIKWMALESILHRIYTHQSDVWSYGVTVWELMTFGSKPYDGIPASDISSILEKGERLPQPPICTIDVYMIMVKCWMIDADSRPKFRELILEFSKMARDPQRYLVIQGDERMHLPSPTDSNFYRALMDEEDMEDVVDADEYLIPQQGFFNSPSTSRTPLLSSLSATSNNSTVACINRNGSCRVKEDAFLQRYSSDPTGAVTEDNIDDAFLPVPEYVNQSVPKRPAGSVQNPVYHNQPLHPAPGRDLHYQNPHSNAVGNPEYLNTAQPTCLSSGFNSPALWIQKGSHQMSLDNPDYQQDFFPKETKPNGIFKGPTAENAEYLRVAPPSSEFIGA
smiles,measurement,setting,value
NC(Cc1c(SSc2[nH]c3ccccc3c2CC(N)C(=O)NCc2ccccc2)[nH]c2ccccc12)C(=O)NCc1ccccc1 (centres undefined),IC50,[1],> 100000 nM
same,T-C,MCF7 [2],1 days
same,Net cell kill,B16 [3],-1.3 log10
same,Weight change,Colon 26 [4],1.8 g
same,Weight change,Colon 26 [5],0.8 g
same,IC50,[6],2000 nM
same,Net cell kill,A-431 [7],-0.2 log10
same,Net cell kill,M5076,-0.8 log10
same,Net cell kill,A-431 [8],-0.6 log10
same,IC50,[9],600 nM
same,T-C,MCF7 [10],0 days
same,IC50,[11],2500 nM
same,Net cell kill,B16 [12],-1.3 log10
same,T/C,Colon 26 [13],115%
same,Weight change,C6 [14],Weight gain
same,Net cell kill,MCF7 [15],-1.2 log10
same,Weight change,MCF7 [16],Weight gain
same,Weight change,B16 [17],1.1 g
same,T/C,Colon 26 [18],119%
same,Net cell kill,Colon 26 [19],-0.3 log10
same,Ki,[20],21200 nM
same,Weight change,A-431 [21],Weight gain
same,T-C,C6 [22],0 days
same,Ki,[23],19400 nM
